High-throughput results deposited in PubChem by Broad Institute.
An excerpt weighted towards active compounds, which were near 1.3% of everything screened.
RAD54 branch: inhibitors of human RAD54 branch migration; Q92698; RAD54 Holliday junction branch migration, FAM/BHQ fluorescence; inhibition, % at 10.4 µM; 360,000 compounds, 0.14% hits; AID 602329;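 active = mean normalized replicate activity at least 40 and at least half of replicates scoring 40 or more; inconclusive = only one of the two criteria met; inactive = mean below 40 and under half of replicates reaching 40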;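 also: 0% = median of neutral control wells and 100% = median of positive control wells; inhibitors cause a drop in the FAM fluorescence signal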
RAD52 anneal inh: inhibitors of human RAD52 DNA annealing. P43351. recombinant RAD52 DNA annealing, FRET fluorescence. inhibition, % at 18.7 µM. 360,000 compounds, 0.46% hits. AID 651710;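 active = every replicate showing at least 50% inhibition; inconclusive = mean inhibition at least 50% but not in every replicate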
Target sequence (P43351 whole entry, looked up): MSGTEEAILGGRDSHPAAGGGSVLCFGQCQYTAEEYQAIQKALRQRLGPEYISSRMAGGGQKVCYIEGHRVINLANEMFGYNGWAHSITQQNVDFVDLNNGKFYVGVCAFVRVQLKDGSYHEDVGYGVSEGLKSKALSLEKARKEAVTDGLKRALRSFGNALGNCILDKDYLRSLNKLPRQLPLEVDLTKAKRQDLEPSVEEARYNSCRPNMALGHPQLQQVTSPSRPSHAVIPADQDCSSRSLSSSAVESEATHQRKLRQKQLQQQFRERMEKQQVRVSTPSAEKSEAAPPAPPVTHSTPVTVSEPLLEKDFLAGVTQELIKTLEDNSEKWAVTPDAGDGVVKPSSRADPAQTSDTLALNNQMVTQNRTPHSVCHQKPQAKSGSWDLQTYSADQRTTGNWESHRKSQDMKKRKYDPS
Xi reactivation: activators of X-chromosome reactivation in mouse fibroblasts; activation, % at 7.58 µM; XiGFP mouse fibroblasts, % GFP-positive cells imaging, 3 d; cells co-treated with 5-aza-dC sensitizer; scaled so ellipticine positive control = 100%; 360,000 compounds, 0.055% hits;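 active = mean normalized replicate activation at least 10% and every replicate at or above 10%; inconclusive = only one of the two criteria met; inactive = mean below 10% and not all replicates reach 10%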;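 also: 0% = median of on-plate neutral control wells and 100% = ellipticine 6 µM median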
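material = 68-5-11 XiGFP fibroblast line | medium = DMEM plus 5-aza-dC sensitizer | schedule = 3 days compound exposure | benchmarks = positive control ellipticine, 6 µM final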
CASP6 VEID inh: caspase-6 (human) enzyme inhibition; purified caspase-6, Z-VEID-R110 cleavage fluorescence; inhibition, % at 12.5 µM; 350,000 compounds, 0.53% hits;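 active = mean inhibition across replicates at least about 35%, with every replicate also reaching that limit, limit read from the data; inconclusive = only one of the two criteria met; inactive = neither criterion met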;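 also: 0% = median of neutral control wells and 100% = no fluorescence left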
MLL AF4-AF9 inh: inhibitors of human MLL-AF4/AF9 interaction | P42568 | AlphaScreen, biotin-AF4 peptide binding to FLAG-AF9 | inhibition, % at 10 µM | 350,000 compounds, 0.47% hits | AID 651704;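 active = every replicate reaching a set inhibition limit, whatever the replicate mean, cut at about 25% in these data; inconclusive = mean inhibition reaches that limit but some replicates miss it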;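 also: 0% = plate neutral control median and 100% = total signal loss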
S100A4 MyoIIA: blocks human S100A4 binding to myosin IIA peptide. P26447. S100A4/TAMRA-MyoIIA peptide fluorescence polarization. 360,000 compounds, 0.14% hits. inhibition, % at 10.7 µM. AID 652163;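 active = mean inhibition of at least 70% across replicates, with every replicate also reaching that level; inconclusive = mean inhibition reaches 70% but some replicates fall short; inactive = mean inhibition below 70%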
Target sequence (P26447 whole entry, looked up): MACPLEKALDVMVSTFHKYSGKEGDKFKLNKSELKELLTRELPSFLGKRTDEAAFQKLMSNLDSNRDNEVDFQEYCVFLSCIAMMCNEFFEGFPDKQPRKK
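Material: human S100A4 monomer with TAMRA-labelled myosin IIA peptide; buffer or medium: HEPES pH 7.2 with CaCl2, KCl, NaCl, DTT, Triton; compound dosing: one concentration per compound; schedule: 5 min incubation before reading; benchmarks: neutral control DMSO, positive control TFP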
Starred values were filed as active, the others as inactive; ? = inconclusive; . = no result shown; ! = not active in a repeat.

SMILES	RAD54 branch	RAD52 anneal inh	Xi reactivation	CASP6 VEID inh	MLL AF4-AF9 inh	S100A4 MyoIIA
O=C1CCc2cc(Br)ccc2O1	-2	-2	0	45*	0	-5
C[C@H](CO)N1C[C@H](C)[C@@H](CN(C)C(=O)c2ccccc2)Oc2cc(C3=CCCCC3)ccc2S1(=O)=O	0	0	-1	1	8	0
COc1ccc(C(=O)Oc2cc3c4c(c2)C(C)=CC(C)(C)N4C(=O)C3=O)cc1OC	.	.	0	.	.	.
COc1ccc(NC(=O)N2CCCCN3[C@H](CO)[C@@H](c4ccc(C5=CCCC5)cc4)[C@H]3C2)cc1	-1	65*	.	-1	12	3
C[C@H](CO)N1C[C@H](C)[C@@H](CN(C)S(=O)(=O)c2ccc(F)cc2)Oc2ccc(NC(=O)Nc3cccc4ccccc34)cc2CC1=O	-6	26	0	2	1	-9
N#C/C(=C/c1ccc(O)c(O)c1)C(=O)NCc1ccc(Cl)cc1	-8	-44	0	35*	6	5
CO[C@H]1CN(C)C(=O)c2ccc(NC(=O)C3CCOCC3)cc2OC[C@H](C)N(Cc2cccnc2)C[C@H]1C	6	-1	0	-9	0	11
Cc1ccccc1-c1ccc([C@H]2[C@H](CO)N3CCCCN(S(=O)(=O)Cc4ccccc4)C[C@@H]23)cc1	14	55*	0	-2	4	-3
COC(=O)c1ccc(=O)c2nc3/c(=C/O)c(O)cc(=O)c3[nH]c12	-6	5	.	66*	-4	-16
O=C(O)CC1NC(=S)N(c2ccccc2)C1=O (stereo not given)	-10	.	.	.	.	.
Cc1ccc(CN(CC(O)COc2cccc3[nH]cc(C)c23)C(C)(C)C)cc1 (stereo not given)	-3	-6	1	1	29*	-7
CC(C)NC(=O)N(C)C[C@@H]1Oc2ccc(NS(=O)(=O)c3ccccc3)cc2C(=O)N([C@H](C)CO)C[C@@H]1C	-21	10	0	1	-1	112*
O=C(NCC(=O)N1CC=C(c2ccccc2)CC1)c1ccccc1Br	0	-13	0	80*	-2	4
C[C@H]1CN(C)C(=O)c2cc(N(C)C)ccc2O[C@@H]1CN(C)S(C)(=O)=O	.	.	0	.	.	.
CC(C)=C(C)c1cc2nc(NCCCN(C)C)n(C)c(=O)c2s1	7	8	0	-2	5	0
COc1cc(CN2CCCCCC2)cc([N+](=O)[O-])c1O	-3	-11	0	0	-4	2
CCOC(=O)c1ccc2ncc(C(=O)OCC)c(Nc3ccc(N4CCOCC4)cc3)c2c1	.	-3	0	2	26*	-3
CNC[C@H]1Oc2cc(C#Cc3ccc(OC)cc3)ccc2S(=O)(=O)N([C@H](C)CO)C[C@@H]1C	-4	56*	1	0	9	-10
CO[C@H]1CN(C)C(=O)c2ccc(NS(=O)(=O)c3ccccc3C)cc2OC[C@@H](C)N(C)C[C@@H]1C	-7	-4	0	-11	-3	-17
O=C1C=C(/C=C/c2ccccc2)C[C@@H](c2ccc(F)cc2)C1	7	-8	0	1	9	-4
CCCC[n+]1ccn(-c2nc3ccccc3nc2[N-]S(=O)(=O)c2cccs2)c1	94*	-11	0	3	1	-24
COc1ccccc1C#Cc1ccc2c(c1)O[C@@H](CN(C)C)[C@@H](C)CN([C@@H](C)CO)S2(=O)=O	10	23	0	48*	10	4
O=[N+]([O-])c1ccc(/C=C/C2=NN(c3ccccc3)C(c3ccco3)C2)cc1 (stereo not given)	-14	.	89*	.	.	.
C[C@H]1C/C=C\C[C@H](c2ccc3c(c2)OCO3)NC(=O)[C@H](c2ccccc2)CC(=O)N1	.	.	0	.	.	.
COC(=O)c1ccccc1-c1ccc(C(c2c(C)[nH][nH]c2=O)c2c(C)[nH][nH]c2=O)o1	.	-16	0	42*	-3	-7
SMILES	RAD54 branch	RAD52 anneal inh	Xi reactivation	CASP6 VEID inh	MLL AF4-AF9 inh	S100A4 MyoIIA
COCC(=O)N(C)C[C@@H]1Oc2ncc(C3=CCCC3)cc2C(=O)N([C@H](C)CO)C[C@@H]1C	.	-7	1	.	-2	.
COc1cc(CN2C[C@@H]3N[C@H](C2)C3c2ccc(-c3ccccc3C)cc2)cc(OC)c1 (stereo not given in full)	.	64*	0	4	27*!	-8
CCN(CC)c1ccc(Nc2nc(Cl)ncc2Br)cc1	-1	0	0	2	27*	3
O=C(C[C@@H]1CC[C@@H]2[C@H](COC[C@@H](O)CN2S(=O)(=O)c2ccccc2)O1)NCc1ccc(-c2ccccc2)cc1	-5	89*	0	-7	24	-1
COc1ccc2c3c(n(C)c2c1)[C@H](CO)N(C(=O)CC1CC1)CC31CN(Cc2nccs2)C1	.	10	0	0	2	-5
NC1=C(Br)C(=O)c2ccccc2C1=O	7	-10	0	75*	3	0
C[C@H](CO)N1C[C@H](C)[C@@H](CN(C)C)Oc2cc(-c3cccnc3)ccc2S1(=O)=O	-10	7	0	1	-2	3
COc1ccccc1NC(=O)CN1CCN(CC(=O)Nc2ccccc2Cl)CC1	12	1	0	-2	-1	-3
C[C@@H]1CN([C@@H](C)CO)C(=O)c2cc(NC(=O)C3CCCCC3)ccc2O[C@@H](C)CCCCO[C@H]1CN(C)C	.	.	0	.	.	.
O=C(C[C@@H]1C[C@@H]2c3cc(NS(=O)(=O)c4ccccc4)ccc3O[C@@H]2[C@@H](CO)O1)N1CCCCC1	-3	4	0	-1	-2	6
CC1(C)COC(c2cc([N+](=O)[O-])ccc2Cl)=N1	1	.	.	.	.	.
N=C1/C(=C/c2coc3ccccc3c2=O)C(=O)N=C2SC(c3ccco3)=NN12	-62	.	.	.	.	.
